In series [1] the target is Human immunodeficiency virus type 1 reverse transcriptase (Human immunodeficiency virus 1) (UniProt Q72547).
Series [2] relates to Human immunodeficiency virus 1. Briefly: Resistance index, ratio of ID50 for reverse transcriptase Y181I mutant to IC50 for wild-type HIV1 reverse transcriptase. The gist of the method:
(§1)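 Recombinant wt and K103N, L100I or Y181I HIV-1 RT (>95% pure), 2-4 nM. RNA-dependent DNA polymerase assay on 0.5 µg poly(rA)/oligo(dT) 10:1 (0.3 µM 3'-OH ends) with 10 µM [3H]-dTTP and 8% final DMSO. Aliquots taken every 2 min. Inhibitor range 0.2-5× ID50, fitted to a noncompetitive model. Fold resistance is mutant ID50 divided by wt ID50.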

The subject of series [3] is Human immunodeficiency virus 1. In words: Resistance index, ratio of ID50 for reverse transcriptase L100I mutant to IC50 for wild-type HIV1 reverse transcriptase. The method, boiled down: as §1
Series [4] is described as follows: Cytotoxicity against human MT4 cells by MTT assay. The format is cell-based. The method, boiled down: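 Mock-infected MT-4 cells were exposed to a range of compound concentrations. Viability was read by MTT at day 5. CC50 is the concentration that kills 50% of uninfected cells. The top concentration was limited by compound precipitation in culture medium. Means ± SD from at least two or three experiments.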

The subject of series [5] is Human immunodeficiency virus 1. Briefly: Antiviral activity against HIV1 NL4-3 in human MT4 cells assessed as inhibition of virus-induced cytopathogenicity by MTT assay. The format is functional, organism-based. Particulars: Human immunodeficiency virus 1, NL4-3, MT4. The gist of the method:
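MT-4 lymphoid cells infected with wild-type HIV-1 NL4-3 in the presence of a range of compound concentrations. Viable cells were counted by MTT colorimetric read-out at day 5 post-infection. EC50 is the concentration giving 50% protection from virus-induced cytopathic effect. Means ± SD from at least two or three experiments.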
(In general: Damage to the host cells serves as the signal in cytopathic effect assays.)

The test system of series [6] is Human immunodeficiency virus 1. Briefly: Antiviral activity against HIV1 isolates with reverse transcriptase Y188L mutation in human MT4 cells assessed as inhibition of virus-induced cytopathogenicity by MTT assay. The format is functional, organism-based. Particulars: Human immunodeficiency virus 1, MT4. The method, boiled down: (§2)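 MT-4 lymphoid cells infected with HIV-1 carrying RT K103N, Y181C or Y188L, in the presence of different drug concentrations. Viable cells counted at day 5 postinfection by MTT colorimetric assay. EC50 is the concentration that inhibits 50% of the HIV-induced cytopathic effect.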

Series [7] deals with Human immunodeficiency virus 1. In words: Antiviral activity against HIV1 isolates with reverse transcriptase Y181C mutation in human MT4 cells assessed as inhibition of virus-induced cytopathogenicity by MTT assay. The class given is functional, organism-based. Particulars: Human immunodeficiency virus 1, MT4. The method, boiled down:
as §2

The subject of series [8] is Human immunodeficiency virus type 1 reverse transcriptase (Human immunodeficiency virus 1), Q72547 [L100I].
In series [9] the test system is Human immunodeficiency virus 1. In words: Antiviral activity against HIV1 isolates with reverse transcriptase K103N mutation in human MT4 cells assessed as inhibition of virus-induced cytopathogenicity by MTT assay. The format is functional, organism-based. Particulars: Human immunodeficiency virus 1, MT4. The gist of the method:
as §2

A short description of series [10]: Selectivity index, ratio of CC50 for human MT4 cells to EC50 for HIV1 NL4-3. The class given is toxicity, cell-based. Particulars: read-out: Ratio CC50/EC50. The gist of the method: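 Computed as CC50/EC50. CC50 comes from MTT viability of mock-infected MT-4 cells and EC50 from MTT protection of NL4-3-infected MT-4 cells, both read at day 5.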
The test system of series [11] is Human immunodeficiency virus type 1 reverse transcriptase (Human immunodeficiency virus 1), Q72547 [Y181I].
The subject of series [12] is Human immunodeficiency virus type 1 reverse transcriptase (Human immunodeficiency virus 1), Q72547 [K103N].
The subject of series [13] is Human immunodeficiency virus 1. In words: Resistance index, ratio of ID50 for reverse transcriptase K103N mutant to IC50 for wild-type HIV1 sreverse transcriptase. The gist of the method: as §1
For series [14], the system named is Human immunodeficiency virus 1. Briefly: Resistance index, ratio of EC50 for drug-resistant HIV1 isolate with reverse transcriptase Y181C mutation to EC50 for wild type HIV1 NL4-3. The class given is functional. The method, boiled down: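 Fold resistance is the EC50 against the K103N, Y181C or Y188L mutant strain divided by the EC50 against wt NL4-3. Each EC50 is from MT-4 cells infected in the presence of different drug concentrations, with viability read by MTT at day 5 postinfection.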

By CC50 is commonly meant the concentration that lowers cell viability or growth by half. By EC50 is commonly meant the concentration at which the effect is half-maximal. Regarding `O=C(CSc1nc(Cc2c(F)cccc2Cl)cc(=O)[nH]1)c1ccccc1`, the ID50 in series [1] is 0.002 µM; in [8], 1.5 µM; in series [11] it was 0.4 µM; in [12], 2 µM. Also, the Ratio in series [2] worked out at 200; in series [3], 750; in [13] it was 1000. In series [4], this molecule had a half-maximal cytotoxic concentration (CC50) of over 13 µM. The 50% effective concentration (EC50) was 1.26 µM in series [5], over 13 µM in [6], over 13 µM in series [7] and over 13 µM in series [9]. For the same molecule, in series [10], the selectivity ratio is over 10.

Consider `O=C(CSc1nc(Cc2c(F)cccc2Cl)cc(=O)[nH]1)c1ccc(F)cc1`, for which the ID50 in series [1] is 0.93 µM; in [8] it was over 40 µM; in series [11], 9.2 µM; in series [12], 20.7 µM. For the same molecule, the Ratio amounted to 10 in [2] and 22 in series [13]. The CC50 in [4] is over 61 µM. Further, the EC50 was 0.29 µM in series [5], over 61 µM in series [6], 13.9 µM in series [7] and over 61 µM in series [9]. Further, the “Ratio EC50” value in [14] was 48. Besides, the selectivity ratio in series [10] is over 210.

In the case of `O=C(CSc1nc(Cc2c(Cl)cccc2Cl)cc(=O)[nH]1)c1ccccc1`, the ID50 was determined as 0.012 µM in [1], 11 µM in series [8], 0.26 µM in series [11] and 3.7 µM in series [12]. Besides, the values for the Ratio in series [2], in [3] and in [13] were 22, 917 and 308, respectively. This molecule also yielded a CC50 in [4] of over 12 µM. For the same molecule, the EC50 in [5] was 1.78 µM; in series [6], over 12 µM; in series [7] it was over 12 µM; in series [9] it was over 12 µM. Besides, the selectivity ratio in [10] is over 7.

On to `CCc1c(Cc2c(F)cccc2F)nc(SCC(=O)c2ccc(OC)cc2)[nH]c1=O`, for which the ID50 is 0.031 µM in series [1], over 40 µM in [8], 0.58 µM in series [11] and 3.41 µM in series [12]. For the same molecule, the figures for the Ratio in series [2] and in series [13] were 19 and 110, respectively. The molecule also came in with a CC50 in series [4] of over 58 µM. Besides, the concentration giving a half-maximal response (EC50) in [5] is 0.009 µM; in [6] it was over 58 µM; in series [7], 0.25 µM; in series [9] it was over 58 µM. The “Ratio EC50” value in series [14] stood at 28. The selectivity ratio in [10] is over 6440.

Take `CCC(C)c1c(Cc2c(F)cccc2Cl)nc(SCC(=O)c2ccc(OC)cc2)[nH]c1=O` (centres undefined): the ID50 in series [1] is 0.007 µM; in series [8], 27.4 µM; in series [11], 7.9 µM; in series [12], 0.59 µM. Besides, the values for the Ratio in series [2], in [3] and in series [13] were 1130, 3910 and 84, respectively. This molecule also returned a CC50 in series [4] of 40 µM. For the same molecule, the EC50 in series [5] is 0.006 µM; in [6] it was over 40 µM; in series [7], over 40 µM; in series [9], over 40 µM. Further, the selectivity ratio in series [10] was over 6670.

Turning to `COc1ccc(C(=O)CSc2nc(Cc3c(F)cccc3Cl)cc(=O)[nH]2)cc1`, the ID50 was 0.014 µM in series [1], 0.5 µM in series [8], over 40 µM in series [11] and 3.4 µM in series [12]. Also, the Ratio in [3] turned out to be 36; in [13], 243. In [4], this molecule returned a 50% cytotoxic concentration (CC50) of over 12 µM. For the same molecule, the EC50 in [5] is 1.55 µM; in [6], over 12 µM; in series [7], over 12 µM; in series [9], over 12 µM. In addition, the selectivity ratio in [10] was over 8.

Regarding `Cc1c(Cc2c(Cl)cccc2Cl)nc(SCC(=O)c2ccc(F)cc2)[nH]c1=O`, the ID50 in series [1] was 0.19 µM; in [8] it was 10.7 µM; in series [11], 0.8 µM; in [12] it was over 40 µM. In addition, the Ratio is 4 in series [2] and 56 in [3]. In [4], this molecule displayed a CC50 of over 57 µM. For the same molecule, the concentration for a half-maximal effect (EC50) in series [5] is 0.046 µM; in series [6], over 57 µM; in series [7] it was over 57 µM; in [9] it was over 57 µM. Besides, in [10], the selectivity ratio was over 1240.
